Source: ChEMBL document CHEMBL1212914, “A novel water-soluble gossypol derivative increases chemotherapeutic sensitivity and promotes growth inhibition in colon cancer” (J Med Chem, 2010)
“And” between values parts separate entries of the source, which are not always exact repeats. Equal values may be shown once.

Legend:
[1] = system: A549; test: Cytotoxicity against human A549 cells after 72 hrs by MTT assay; type: functional, cell-based; conditions: A549, 72 h
In short: (§1)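 Compounds dissolved in DMSO; cells seeded at 5 × 10^3 per well and treated after adherence with a range of concentrations for 72 h, with DMSO as negative control. MTT was added for 4 h at 37 °C in the dark, formazan dissolved in DMSO, and absorbance read. IC50 (μM) was calculated as the mean of three independent experiments.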

[2] = system: MDA-MB-435; test: Cytotoxicity against human MDA-MB-435 cells after 72 hrs by MTT assay; type: functional, cell-based; in short: as §1
[3] = system: MCF7; test: Cytotoxicity against human MCF7 cells after 72 hrs by MTT assay; type: functional, cell-based; in short: as §1
[4] = system: HCT-116; test: Cytotoxicity against human HCT116 cells after 72 hrs by MTT assay; type: functional, cell-based; in short: as §1
[5] = system: B16-F10; test: Cytotoxicity against mouse B16F10 cells after 72 hrs by MTT assay; type: functional, cell-based; in short: as §1
[6] = system: PC-3; test: Cytotoxicity against human PC3 cells after 72 hrs by MTT assay; type: functional, cell-based; in short: as §1
[7] = system: 4T1; test: Cytotoxicity against mouse 4T1 cells after 72 hrs by MTT assay; type: functional, cell-based; in short: as §1
[8] = system: CT26; test: Cytotoxicity against mouse CT26 cells after 72 hrs by MTT assay; type: functional, cell-based; in short: as §1
[9] = system: MCF-7 (Homo sapiens); test: Cytotoxicity against human MCF-7 cells after 72 hrs by MTT assay; conditions: MCF-7, 72 h
[10] = system: Mus musculus; test: Toxicity in BALB/c mouse assessed as mortality at 120 umol/kg, po administered daily once for 12 days measured on day 8; type: organism-based; conditions: in vivo, 288 h
In short: (§2)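 Male BALB/c mice aged 6-8 weeks, n = 6 per group, received 120 μmol/kg by gavage once daily for 12 days in 10% ethanol, with 10% ethanol alone as the control. Survival was followed over time, and mice were weighed at day 12 and then sacrificed. Small intestine was paraffin-embedded, cut into 5 μm sections, H&E-stained and examined by light microscopy. Student's t test was used.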

[11] = system: Mus musculus; test: Toxicity in BALB/c mouse assessed as mortality at 120 umol/kg, po administered daily once for 12 days; type: organism-based; conditions: in vivo, 288 h; in short: as §2
[12] = system: Mus musculus; test: Toxicity in BALB/c mouse assessed as induction of small intestine damage at 120 umol/kg, po administered daily once for 12 days; type: organism-based; conditions: in vivo, 288 h; in short: as §2
[13] = system: SW-620; test: Cytotoxicity against human SW620 cells after 72 hrs by MTT assay; type: functional, cell-based; in short: as §1
[14] = Solubility of the compound in 100 gram of water; type: physicochemical; conditions: buffer
In short: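 Water solubility was measured at 37 °C as the mass of compound dissolving in 100 g of H2O.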

| Compound | IC50 [1] [µM] | IC50 ([2]; Homo sapiens, MDA-MB-435, 72 h) [µM] | IC50 ([3]; Homo sapiens, MCF7, 72 h) [µM] | IC50 ([4]; Homo sapiens, HCT-116, 72 h) [µM] | IC50 ([5]; Mus musculus, B16-F10, 72 h) [µM] | IC50 ([6]; Homo sapiens, PC-3, 72 h) [µM] | IC50 ([7]; Mus musculus, 4T1, 72 h) [µM] | IC50 ([8]; Mus musculus, CT26, 72 h) [µM] | IC50 [9] [µM] | IC50 ([13]; Homo sapiens, SW-620, 72 h) [µM] | also measured |
| --- | --- | --- | --- | --- | --- | --- | --- | --- | --- | --- | --- |
| Cc1cc2c(C(C)C)c(O)c(O)c(/C=N/C3C(=O)N4[C@@H]3SC(C)(C)[C@@H]4C(=O)O)c2c(O)c1-c1c(C)cc2c(C(C)C)c(O)c(O)c(/C=N/C3C(=O)N4[C@@H]3SC(C)(C)[C@@H]4C(=O)O)c2c1O (single isomer, unassigned) | > 40 | > 40 | > 40 | > 40 | > 40 | > 40 | > 40 | > 40 | > 40 | – | – |
| Cc1cc2c(C(C)C)c(O)c(O)c(C=O)c2c(O)c1-c1c(C)cc2c(C(C)C)c(O)c(O)c(C=O)c2c1O [GOSSYPOL] | – | – | 12.6 | – | – | – | 18.8 | – | 12.6 | – | Activity [10]: Toxic; Activity [11]: Non-toxic; Activity [12]: Toxic; IC50 ([2]; mda-mb-435): 11.8 µM and 33.2 µM; IC50 ([3]; mcf7): 21.6 µM; IC50 ([13]; sw-620): 17.2 µM; IC50 ([4]; hct-116): 3.33 µM and 22 µM; IC50 ([5]; b16-f10): 5.54 µM and 18 µM; IC50 ([6]; pc-3): 9.14 µM and 22.4 µM; IC50 ([7]; 4t1): 21.5 µM; IC50 ([8]; ct26): 2.21 µM and 13.6 µM; solubility [14]: < 0.001 g |
| CCC(C)[C@H](/N=C/c1c(O)c(O)c(C(C)C)c2cc(C)c(-c3c(C)cc4c(C(C)C)c(O)c(O)c(/C=N/[C@H](C(=O)O)C(C)CC)c4c3O)c(O)c12)C(=O)O (some centres not stated) | 14.8 | > 40 | 28.5 | 34.9 | 19.9 | > 40 | > 40 | 18.4 | – | 22.6 | – |
| CC/C(C)=C(\NCc1c(O)c(O)c(C(C)C)c2cc(C)c(-c3c(C)cc4c(C(C)C)c(O)c(O)c(CN/C(C(=O)O)=C(/C)CC)c4c3O)c(O)c12)C(=O)O | 13.2 | > 40 | 25.8 | 23.4 | 20.1 | > 40 | > 40 | 11.9 | – | 11.8 | – |
